Experimental data reported in ChEMBL document CHEMBL1131622, “(+/-)-trans-2-[3-methoxy-4-(4-chlorophenylthioethoxy)-5-(N-methyl-N- hydroxyureidyl)methylphenyl]-5-(3,4, 5-trimethoxyphenyl)tetrahydrofuran (CMI-392), a potent dual 5-lipoxygenase inhibitor and platelet-activating factor receptor antagonist” (J Med Chem, 1998).
Values joined by “and” are separate entries in the source; they are usually repeats but may differ in a detail not shown here. Equal values may be shown once.

How the values were obtained:
Homo sapiens [1] = species on record: Homo sapiens; assay: (§1) Compound was evaluated for inhibiting production of LTB4 in calcium Ionophore (A23187) activated human whole blood.; type: functional
In short: (§2)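 Heparinized human whole blood (1 mL) preincubated with compound in DMSO 15 min at 37 °C, then stimulated with A23187 (50 μM final) 30 min at 37 °C; plasma LTB4 measured by EIA. IC50 by regression; percent inhibition also reported at 3 μM.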

[2] = target: T1, Polyunsaturated fatty acid 5-lipoxygenase (Rattus norvegicus, UniProt P12527); assay: Inhibition of 5-lipoxygenase mediated conversion of [14C]arachidonic acid to leukotrienes in RBL-2H3 cells; type: cell-based
T1 sequence (P12527 whole entry): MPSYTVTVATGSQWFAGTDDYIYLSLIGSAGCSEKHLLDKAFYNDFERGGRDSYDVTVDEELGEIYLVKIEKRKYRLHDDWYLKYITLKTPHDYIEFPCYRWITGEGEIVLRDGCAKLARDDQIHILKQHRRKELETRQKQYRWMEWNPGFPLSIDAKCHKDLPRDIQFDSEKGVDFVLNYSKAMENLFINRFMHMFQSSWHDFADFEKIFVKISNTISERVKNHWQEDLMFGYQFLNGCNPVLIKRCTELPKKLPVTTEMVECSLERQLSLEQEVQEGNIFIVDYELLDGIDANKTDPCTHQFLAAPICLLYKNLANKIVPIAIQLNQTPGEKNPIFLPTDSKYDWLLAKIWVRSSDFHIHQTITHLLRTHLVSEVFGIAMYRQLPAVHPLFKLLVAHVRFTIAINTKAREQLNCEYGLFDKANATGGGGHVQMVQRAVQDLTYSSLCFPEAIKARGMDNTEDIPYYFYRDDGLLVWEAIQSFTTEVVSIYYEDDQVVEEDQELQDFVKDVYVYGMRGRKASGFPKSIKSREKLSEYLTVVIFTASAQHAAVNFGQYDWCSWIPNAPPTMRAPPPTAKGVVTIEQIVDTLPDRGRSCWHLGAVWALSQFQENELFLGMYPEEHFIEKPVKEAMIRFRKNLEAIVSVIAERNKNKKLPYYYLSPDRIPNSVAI
In short: (§3)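 Lysate plus compound (DMSO) in buffer with 0.1 M NaCl, 0.7 mM CaCl2, 20 min room temperature, then [14C]AA substrate mix 5 min 37 °C. Products extracted, resolved by silica TLC, autoradiography/densitometry; IC50 by regression.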

Mus musculus [3] = assay: (§4) In vivo activity against acute TPA-induced ear edema in mouse.; type: functional
In short: (§5)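 Mice, 8 per group, TPA in acetone (10 μL) applied topically to both ear surfaces with or without drug. Sacrifice at 6 h; punch biopsies weighed, MPO measured spectrophotometrically in homogenized tissue, histology also done; compared with maximal control.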

[4] = target: Platelet-activating factor receptor (Homo sapiens, UniProt P25105); assay: Displacement of [3H]PAF from PAF receptor of human platelet membranes
Mus musculus [5] = assay: In vivo inhibition against arachidonic acid induced ear Edema in mice at a concentration of 3 mg/kg; type: functional
In short: (§6)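 Compound given iv at 3 mg/kg in 0.5% DMSO saline 15 min before topical arachidonic acid (0.5 mg in acetone/pyridine/water 97:2:1) on both ears of mice. Sacrifice at 1 h; 7-mm ear punches weighed, edema as mean wet weight.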

[6] = Half-life was determined; type: ADME; conditions: human
Mus musculus [7] = assay: In vivo activity against arachidonic acid induced ear edema in mouse.; type: functional; in short: as §6
Mus musculus [8] = assay: as §4; type: functional; in short: as §5; remark: listed apart in the source
[9] = In vivo activity against platelet activating factor (PAF)-induced hemoconcentration in mouse.; type: functional
In short: (§7)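 Mice given compound iv at 3 mg/kg in 0.5% DMSO saline, then PAF (10 μg, in 0.25% BSA/saline) iv by tail vein 15 min later. Tail blood taken 15 min after PAF for hematocrit; percent inhibition relative to vehicle control.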

Mus musculus [10] = assay: In vivo inhibition against PAF induced hemoconcentration in mice at a concentration of 3 mg/kg; type: functional; in short: as §7
Homo sapiens [11] = species on record: Homo sapiens; assay: In vitro inhibition of LTB4 production in human whole blood; type: functional; in short: as §2
Mus musculus [12] = assay: In vivo activity against chronic TPA-induced ear edema in mouse.; type: functional
In short: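 Mice, 8 per group, TPA in acetone (10 μL) applied topically to both ears once a day every 2 days for 10 days. Drug applied topically twice daily over the last 3 days. Punch biopsies weighed; MPO measured spectrophotometrically; histology also done.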

Homo sapiens [13] = species on record: Homo sapiens; assay: as §1; type: functional; design: concentration or dose not given beside the values; in short: as §2
[14] = target: T1, Polyunsaturated fatty acid 5-lipoxygenase; assay: 5-lipoxygenase inhibitory activity determined by measuring the conversion of [14C]arachidonic acid to leukotrienes in RBL-2H3 cell using thin-layer chromatography.; type: cell-based; in short: as §3

Sequence of Platelet-activating factor receptor (P25105 whole entry): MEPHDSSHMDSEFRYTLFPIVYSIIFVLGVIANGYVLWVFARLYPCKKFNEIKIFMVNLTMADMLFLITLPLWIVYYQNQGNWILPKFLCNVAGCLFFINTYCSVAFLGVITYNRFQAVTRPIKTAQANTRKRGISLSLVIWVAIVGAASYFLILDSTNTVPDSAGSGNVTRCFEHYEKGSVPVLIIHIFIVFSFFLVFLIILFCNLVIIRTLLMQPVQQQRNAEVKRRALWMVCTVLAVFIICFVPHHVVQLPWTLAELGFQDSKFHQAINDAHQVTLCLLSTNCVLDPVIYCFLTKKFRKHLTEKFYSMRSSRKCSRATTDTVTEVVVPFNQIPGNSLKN

| SMILES | IC50 (Homo sapiens [1]) [µM] | IC50 [2] [nM] | IC50 [4] [nM] | inhibition in vivo at 3 mg/kg (Mus musculus [5]) [%] | inhibition in vivo at 3 mg/kg (Mus musculus [10]) [%] | Inhibition (Homo sapiens [13]) [%] | other results |
| --- | --- | --- | --- | --- | --- | --- | --- |
| CCCCN(O)C(=O)Nc1cc([C@@H]2CC[C@@H](c3cc(OC)c(OC)c(OC)c3)O2)cc(OC)c1OCCC | 3.5 |  |  |  |  |  |  |
| CC(C#Cc1ccc(Oc2ccc(F)cc2)o1)N(O)C(N)=O (stereo not drawn) | 0.1 | 298 |  |  |  |  |  |
| COc1cc([C@@H]2CC[C@@H](c3cc(OC)c(OC)c(OC)c3)O2)cc(CNC(=O)N(C)O)c1OCCSc1ccc(Cl)cc1 (racemic) | 7.8 | 100 | 10 | 46 | 56 |  | ED50 (Mus musculus [3]): 299 ug ear-1; half-life [6]: 30 min; ED50 (Mus musculus [7]): 1.8 mg/kg; ED50 (Mus musculus [8]): 269 ug ear-1; ED50 [9]: 2.2 mg/kg; IC50 (Homo sapiens [11]): 7.8 µM; ED50 (Mus musculus [12]): 552 ug ear-1 and 580 ug ear-1 |
| CCCCN(O)C(=O)Nc1cc([C@@H]2CC[C@@H](c3cc(OC)c(OC)c(OC)c3)O2)cc(OC)c1OCCSc1ccccc1Br (racemic) |  | 33 | 23 | 26 | 34 | 48 |  |
| CCCCN(O)C(=O)Nc1cc([C@@H]2CC[C@@H](c3cc(OC)c(OC)c(OC)c3)O2)cc(OC)c1OCCSc1cccc(Br)c1 (racemic) | 7.5 | 43 | 22 | 40 | 28 |  |  |
| CCCCN(O)C(=O)Nc1cc([C@@H]2CC[C@@H](c3cc(OC)c(OC)c(OC)c3)O2)cc(OC)c1OCCSc1ccc(Br)cc1 (racemic) | 1.2 | 19 | 21 |  |  |  |  |
| CCCCN(O)C(=O)Nc1cc([C@@H]2CC[C@@H](c3cc(OC)c(OC)c(OC)c3)O2)cc(OC)c1OCCSc1ccc(Cl)c(Cl)c1 (racemic) |  | 17 | 45 | 26 | 26 | 61 |  |
| CCCCN(O)C(=O)Nc1cc([C@@H]2CC[C@@H](c3cc(OC)c(OC)c(OC)c3)O2)cc(OC)c1OCCSc1c(F)c(F)cc(F)c1F (racemic) |  | 118 | 2 | 30 | 59 | 3 |  |
| CCCCN(O)C(=O)Nc1cc([C@@H]2CC[C@@H](c3cc(OC)c(OC)c(OC)c3)O2)cc(OC)c1OCCS(=O)(=O)c1ccc(Br)cc1 (racemic) |  |  | 38 | 35 | 29 | 72 |  |
| CCCCN(O)C(=O)Nc1cc([C@@H]2CC[C@@H](c3cc(OC)c(OC)c(OC)c3)O2)cc(OC)c1OCCSc1ccc(Cl)cc1 (racemic) | 6.5 |  | 20 | 39 | 43 |  | IC50 [14]: 58 nM |
| CCCCN(O)C(=O)Nc1cc([C@@H]2CC[C@@H](c3cc(OC)c(OC)c(OC)c3)O2)cc(OC)c1OCCSc1ccc(OC)cc1 (racemic) |  | 71 | 39 | 3 | 24 | 32 |  |
| CCCCN(O)C(=O)NCc1cc([C@@H]2CC[C@@H](c3cc(OC)c(OC)c(OC)c3)O2)cc(OC)c1OCCSc1ccc(Cl)cc1 (racemic) |  |  | 167 |  |  | 26 |  |
| CCCCN(O)C(=O)Nc1cc([C@@H]2CC[C@@H](c3cc(OC)c(OC)c(OC)c3)O2)cc(OC)c1OCCS(=O)(=O)c1c(F)c(F)cc(F)c1F (racemic) |  | 520 | 285 | 12 | 50 |  |  |
| CCCCN(O)C(=O)Nc1cc([C@@H]2CC[C@@H](c3cc(OC)c(OC)c(OC)c3)O2)cc(OC)c1OCCS(=O)(=O)c1ccccc1Br (racemic) |  | 161 | 25 |  | 60 | 19 |  |
| CC(c1cc2ccccc2s1)N(O)C(N)=O (stereo not drawn) [ZILEUTON] |  |  |  |  |  | 1 |  |
